ChEMBL document CHEMBL1122395, “Tetracyclic chromophoric analogues of actinomycin D: synthesis, structure elucidation and interconvertibility from one form to another, antitumor activity, and structure-activity relationships” (1983)
≈ marks a conversion by molar mass, not a printed value. Starred links: 1 amine or outer side, 2 acyl side, 3 side chain; linkers in the order of their positions; H or OH if unused. Positions of bridges follow the written chain, without caps; N, C: chain ends. Non-standard residues stand in square brackets, D forms with d. Residues, ends and D or L forms follow the SMILES beside them. Chains are numbered I, II in the order given. Actinocin(1to9) = Cc1c2oc3c(C)ccc(C(=O)[*:2])c3nc-2c(C(=O)[*:1])c(N)c1=O; NMeV = CN[C@H](C(=O)O)C(C)C; Sar = CNCC(=O)O

Key:
[1] = system: CCRF-CEM; assay: Growth inhibitory activity against human lymphoblastic leukemia cells(CCRF-CEM); assay type: functional; conditions: read-out: ID50 (the source's name)
Procedure, shortened: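 Log-phase human lymphoblastic leukemia CCRF-CEM cells grown in suspension culture. Compounds dissolved in Me2SO, final growth medium contained 5% Me2SO. Test solutions kept at 0-4 °C, protected from light, homogeneity checked by HPLC before testing. ID50 reported in ng/mL.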

[2] = species on record: Mus musculus; assay: Male CDF1 hybrid treated mice out of seven which survived over 60 days after the treatment.; assay type: functional
Procedure, shortened: (§1)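 Male CDF1 mice, seven per group, given 10^6 P388 cells ip on day 0. Drugs were given ip in 10% Me2SO-saline on days 1, 5 and 9, with solutions kept at 0-4 °C, protected from light and checked for homogeneity by HPLC. A range of doses was run and the optimal nontoxic dose reported. Read-outs were median survival time, percent increase in life span, and cures (over-60-day survivors, average of two experiments).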

[3] = system: P388; assay: Percent increase in life span observed in P-388 cells infected male CDF1 hybrid mice after intraperitoneal administration at 1200 ug/kg optimal dose; assay type: functional, Mus musculus; procedure, shortened: as §1
[4] = system: P388; assay: Median survival time observed in P-388 cells infected male CDF1 hybrid mice after intraperitoneal administration at 1200 ug/kg optimal dose; assay type: functional, Mus musculus; procedure, shortened: as §1
[5] = system: P388; assay: Percent increase in life span observed in P-388 cells infected male CDF1 hybrid mice after intraperitoneal administration at 125 ug/kg optimal dose; assay type: functional, Mus musculus; procedure, shortened: as §1
[6] = system: P388; assay: Median survival time observed in P-388 cells infected male CDF1 hybrid mice after intraperitoneal administration at 125 ug/kg optimal dose; assay type: functional, Mus musculus; procedure, shortened: as §1
[7] = species on record: Bos taurus; assay: Melting temperature of DNA-drug complex minus melting temperature of purified calf-thymus DNA; assay type: functional
Procedure, shortened: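 Calf-thymus DNA, purified. ΔTm is the Tm of the DNA-drug complex minus the Tm of DNA alone. Medium was 0.01 M phosphate buffer, pH 7.0, with EDTA.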

[8] = system: P388; assay: Percent increase in life span observed in P-388 cells infected male CDF1 hybrid mice after intraperitoneal administration at 450 ug/kg optimal dose; assay type: functional, Mus musculus; procedure, shortened: as §1
[9] = system: P388; assay: Median survival time observed in P-388 cells infected male CDF1 hybrid mice after intraperitoneal administration at 450 ug/kg optimal dose; assay type: functional, Mus musculus; procedure, shortened: as §1
[10] = system: P388; assay: Percent increase in life span observed in P-388 cells infected male CDF1 hybrid mice after intraperitoneal administration at 600 ug/kg optimal dose; assay type: functional, Mus musculus; procedure, shortened: as §1
[11] = system: P388; assay: Median survival time observed in P-388 cells infected male CDF1 hybrid mice after intraperitoneal administration at 600 ug/kg optimal dose; assay type: functional, Mus musculus; procedure, shortened: as §1
[12] = system: P388; assay: Percent increase in life span observed in P-388 cells infected male CDF1 hybrid mice after intraperitoneal administration at 900 ug/kg optimal dose; assay type: functional, Mus musculus; procedure, shortened: as §1
[13] = system: P388; assay: Median survival time observed in P-388 cells infected male CDF1 hybrid mice after intraperitoneal administration at 900 ug/kg optimal dose; assay type: functional, Mus musculus; procedure, shortened: as §1
[14] = system: P388; assay: Percent increase in life span observed in P-388 cells infected male CDF1 hybrid mice after intraperitoneal administration at 1800 ug/kg optimal dose; assay type: functional, Mus musculus; procedure, shortened: as §1
[15] = system: P388; assay: Median survival time observed in P-388 cells infected male CDF1 hybrid mice after intraperitoneal administration at 1800 ug/kg optimal dose; assay type: functional, Mus musculus; procedure, shortened: as §1

| SMILES | IC50 [1] [µg/mL] | Cures [2] | ILS [3] [%] | MST [4] [days] | also measured |
| --- | --- | --- | --- | --- | --- |
| Cc1ccc(C(=O)N[C@@H]2C(=O)N[C@H](C(C)C)C(=O)N3CCC[C@H]3C(=O)N(C)CC(=O)N(C)[C@@H](C(C)C)C(=O)O[C@@H]2C)c2c1Oc1c(c(C(=O)N[C@@H]3C(=O)N[C@H](C(C)C)C(=O)N4CCC[C@H]4C(=O)N(C)CC(=O)N(C)[C@@H](C(C)C)C(=O)O[C@@H]3C)c3nc(-c4ccc5ccccc5c4)c(=O)oc3c1C)N2 | 1 (≈ 0.703 µM) | 0 | 136 | 26 | – |
| Cc1c2oc3c(C)ccc(C(=O)N[C@@H]4C(=O)N[C@H](C(C)C)C(=O)N5CCC[C@H]5C(=O)N(C)CC(=O)N(C)[C@@H](C(C)C)C(=O)O[C@@H]4C)c3nc-2c(C(=O)N[C@@H]2C(=O)N[C@H](C(C)C)C(=O)N3CCC[C@H]3C(=O)N(C)CC(=O)N(C)[C@@H](C(C)C)C(=O)O[C@@H]2C)c(N)c1=O [DACTINOMYCIN] (I: T[dV]P[Sar][NMeV] / II: T[dV]P[Sar][NMeV]; ester I:1-I:C, II:1-II:C; linker I:N-II:N via Actinocin(1to9)) | 0.04 (≈ 0.0319 µM) | 1 | – | – | ILS [5]: 136%; MST [6]: 26 days; ΔTm [7]: 7.1 °C |
| Cc1nc2c(C(=O)N[C@@H]3C(=O)N[C@H](C(C)C)C(=O)N4CCC[C@H]4C(=O)N(C)CC(=O)N(C)[C@@H](C(C)C)C(=O)O[C@@H]3C)c3nc4c(C(=O)N[C@@H]5C(=O)N[C@H](C(C)C)C(=O)N6CCC[C@H]6C(=O)N(C)CC(=O)N(C)[C@@H](C(C)C)C(=O)O[C@@H]5C)cc(=O)c(C)c-4oc3c(C)c2o1 | 0.23 (≈ 0.178 µM) | 1 | – | – | ILS [8]: 182%; MST [9]: 31 days |
| Cc1nc2c(C(=O)N[C@@H]3C(=O)N[C@H](C(C)C)C(=O)N4CCC[C@H]4C(=O)N(C)CC(=O)N(C)[C@@H](C(C)C)C(=O)O[C@@H]3C)c3c(c(C)c2o1)Oc1c(C)ccc(C(=O)N[C@@H]2C(=O)N[C@H](C(C)C)C(=O)N4CCC[C@H]4C(=O)N(C)CC(=O)N(C)[C@@H](C(C)C)C(=O)O[C@@H]2C)c1N3 | 2.9 (≈ 2.26 µM) | 0 | 91 | 21 | – |
| CCCCCCc1nc2c(C(=O)N[C@@H]3C(=O)N[C@H](C(C)C)C(=O)N4CCC[C@H]4C(=O)N(C)CC(=O)N(C)[C@@H](C(C)C)C(=O)O[C@@H]3C)c3c(c(C)c2oc1=O)Oc1c(C)ccc(C(=O)N[C@@H]2C(=O)N[C@H](C(C)C)C(=O)N4CCC[C@H]4C(=O)N(C)CC(=O)N(C)[C@@H](C(C)C)C(=O)O[C@@H]2C)c1N3 | 2.08 (≈ 1.51 µM) | 0 | 127 | 25 | – |
| Cc1ccc(C(=O)N[C@@H]2C(=O)N[C@H](C(C)C)C(=O)N3CCC[C@H]3C(=O)N(C)CC(=O)N(C)[C@@H](C(C)C)C(=O)O[C@@H]2C)c2c1Oc1c(c(C(=O)N[C@@H]3C(=O)N[C@H](C(C)C)C(=O)N4CCC[C@H]4C(=O)N(C)CC(=O)N(C)[C@@H](C(C)C)C(=O)O[C@@H]3C)c3nc(-c4ccccc4)c(=O)oc3c1C)N2 | 0.44 (≈ 0.321 µM) | 2 | – | – | ILS [10]: 309%; MST [11]: 45 days |
| Cc1c2oc3c(C)c4oc(-c5c(F)c(F)c(F)c(F)c5F)nc4c(C(=O)N[C@@H]4C(=O)N[C@H](C(C)C)C(=O)N5CCC[C@H]5C(=O)N(C)CC(=O)N(C)[C@@H](C(C)C)C(=O)O[C@@H]4C)c3nc-2c(C(=O)N[C@@H]2C(=O)N[C@H](C(C)C)C(=O)N3CCC[C@H]3C(=O)N(C)CC(=O)N(C)[C@@H](C(C)C)C(=O)O[C@@H]2C)cc1=O | 0.63 (≈ 0.435 µM) | 1 | – | – | ILS [12]: 172%; MST [13]: 3 days |
| Cc1ccc(C(=O)N[C@@H]2C(=O)N[C@H](C(C)C)C(=O)N3CCC[C@H]3C(=O)N(C)CC(=O)N(C)[C@@H](C(C)C)C(=O)O[C@@H]2C)c2c1Oc1c(c(C(=O)N[C@@H]3C(=O)N[C@H](C(C)C)C(=O)N4CCC[C@H]4C(=O)N(C)CC(=O)N(C)[C@@H](C(C)C)C(=O)O[C@@H]3C)c3nc(-c4c(F)c(F)c(F)c(F)c4F)oc3c1C)N2 | 12.5 (≈ 8.72 µM) | 0 | – | – | ILS [14]: 72%; MST [15]: 19 days |
| Cc1ccc(C(=O)N[C@@H]2C(=O)N[C@H](C(C)C)C(=O)N3CCC[C@H]3C(=O)N(C)CC(=O)N(C)[C@@H](C(C)C)C(=O)O[C@@H]2C)c2c1Oc1c(c(C(=O)N[C@@H]3C(=O)N[C@H](C(C)C)C(=O)N4CCC[C@H]4C(=O)N(C)CC(=O)N(C)[C@@H](C(C)C)C(=O)O[C@@H]3C)c3nc(-c4ccccc4Cl)c(=O)oc3c1C)N2 | 1.8 (≈ 1.28 µM) | 1 | 172 | 30 | – |
